Measurements gathered from unrelated publications.
Lines come from different studies, so protocols differ.
SLC6A2: Sodium-dependent noradrenaline transporter (SLC6A2, Homo sapiens, UniProt P23975)
MPO: Myeloperoxidase (MPO, Homo sapiens, UniProt P05164)

With `CCCCC(=O)Nc1ccc(-c2ccc3ncn(CCC)c(=O)c3c2)cn1` the remaining binding was 100% (Peripheral plasma membrane protein CASK (CASK, Homo sapiens, UniProt O14936); binding, competition with immobilised ligand; 0.5 µM).
`N#CC[C@@]12C[C@@H]1[C@@H](n1cnc3c(NCc4cccc(Cl)c4)nc(C#Cc4ccc(Cl)s4)nc31)[C@H](O)[C@@H]2O` has an inhibition of 76% (SLC6A2; ligand displacement, radioligand; 10 µM).
For `NC/C(=C\F)COc1cccc(Cn2c(=S)[nH]c(=O)c3[nH]cnc32)c1`, the inhibition was 98.5% (MPO; enzyme activity, inhibitor, fluorescence; 0.3333 µM).
The inhibition of `Cc1cc(O)c(-c2ccc([C@@H](C)CN(C)C)cc2)c2c1[nH]c(=O)c1sccc12` is reported as 13.6% (STE20/SPS1-related proline-alanine-rich protein kinase (STK39, Homo sapiens, UniProt Q9UEW8); enzyme activity, inhibitor; 0.1 µM).
For `C1=C/COCc2cc(ccc2OCCN2CCCC2)Nc2nccc(n2)-c2cccc(c2)COC/1`, the remaining signal was 96% (Tyrosine-protein kinase Fgr (FGR, Homo sapiens, UniProt P09769); cell-free assay; 0.1 µM).
With `COc1ccc(Cl)cc1-c1cc(=O)[nH]c(=S)n1CC(N)=O` the remaining activity was 2.31% (MPO; enzyme activity, inhibitor; 10 µM).
`N#CC[C@@]12C[C@@H]1[C@@H](n1cnc3c(NCCCCCCc4ccccc4)nc(I)nc31)[C@H](O)[C@@H]2O` gave an inhibition of 0% (SLC6A2; transporter uptake, inhibitor, radiometric; HEK293; 10 µM).
`CC(C)[C@@H](CN1CCc2ccccc2C1)NC(=O)c1ccc([N+](=O)[O-])s1` has an inhibition of 68.8% (Kappa-type opioid receptor (Oprk1, Mus musculus, UniProt P33534); ligand displacement, radioligand; 10 µM).
`CC(=O)N[C@@H](C)c1cc(Cl)ccc1C1CCN(C(=O)[C@@H]2CN(C(C)(C)C)C[C@H]2c2ccc(F)cc2F)CC1` has an Emax of 104% (Melanocortin receptor 4 (MC4R, Homo sapiens, UniProt P32245); cAMP, agonist).
`CCOC(=O)[C@@]12C[C@@H]1[C@@H](n1cnc3c(NCCCCc4ccccc4)nc(C#Cc4ccc(Cl)s4)nc31)[C@H](O)[C@@H]2O` has an inhibition of 3% (SLC6A2; ligand displacement, radioligand; 10 µM).
With `CC(C)OCCn1c(=S)[nH]c(=O)c2[nH]ccc21` the remaining activity was 67.4% (MPO; enzyme activity, inhibitor; 0.3125 µM).
`OC[C@@]12C[C@@H]1[C@@H](n1cnc3c(Nc4ccccc4)nc(I)nc31)[C@H](O)[C@@H]2O` gave an inhibition of 5% (SLC6A2; ligand displacement, radioligand; 10 µM).
With `COc1ccc2oc(-c3ccc4nc(N)oc4c3)c/c(=N\c3ccccc3NC(=O)CCN)c2c1` the remaining binding was 97% (Fibroblast growth factor receptor 1 (FGFR1, Homo sapiens, UniProt P11362, V561M); binding; 1 µM).
